Key:
[1] = molecular target: T1, 5-hydroxytryptamine receptor 1A (Rattus norvegicus, UniProt P19327); experiment: Inhibition of [3H]8-OH-DPAT binding to Serotonin 5-HT1A receptor from rat brain cortex
T1 sequence (P19327 whole entry): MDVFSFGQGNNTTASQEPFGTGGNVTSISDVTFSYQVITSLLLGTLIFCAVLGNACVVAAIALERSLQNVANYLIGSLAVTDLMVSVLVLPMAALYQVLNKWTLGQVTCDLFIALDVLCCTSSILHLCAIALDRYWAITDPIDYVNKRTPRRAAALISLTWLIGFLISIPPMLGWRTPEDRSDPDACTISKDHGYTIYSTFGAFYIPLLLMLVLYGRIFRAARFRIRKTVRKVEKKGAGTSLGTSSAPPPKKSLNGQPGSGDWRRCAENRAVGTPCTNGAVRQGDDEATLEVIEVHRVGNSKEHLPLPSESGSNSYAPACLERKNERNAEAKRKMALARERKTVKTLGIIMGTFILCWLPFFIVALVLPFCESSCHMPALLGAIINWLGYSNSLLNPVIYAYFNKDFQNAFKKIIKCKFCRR

D(2) dopamine receptor = D(2) dopamine receptor (Rattus norvegicus, UniProt P61169); experiment: Inhibition of [3H]spiperone binding to Dopamine D2 receptor from rat striatum
Summary of the method: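 Rat striatal membranes washed twice at 50 000g, resuspended in Tris-HCl pH 7.1 with NaCl, KCl, CaCl2, MgCl2, ascorbic acid, 10 μM pargyline; 3 mg fresh tissue per tube. [3H]spiperone 0.4 nM final, 15 min at 37 °C, GF/B filtration, scintillation counting. Nonspecific defined with 1 μM (+)-butaclamol. Six concentrations, triplicate; Ki via Cheng–Prusoff.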

[2] = molecular target: T2, Adrenergic receptor alpha-1 (Rattus norvegicus, UniProt P15823+P23944+P43140); experiment: Inhibition of [3H]prazosin bindign to Adrenergic alpha 1 receptor from rat brain cortex
T2 sequence (P15823 whole entry): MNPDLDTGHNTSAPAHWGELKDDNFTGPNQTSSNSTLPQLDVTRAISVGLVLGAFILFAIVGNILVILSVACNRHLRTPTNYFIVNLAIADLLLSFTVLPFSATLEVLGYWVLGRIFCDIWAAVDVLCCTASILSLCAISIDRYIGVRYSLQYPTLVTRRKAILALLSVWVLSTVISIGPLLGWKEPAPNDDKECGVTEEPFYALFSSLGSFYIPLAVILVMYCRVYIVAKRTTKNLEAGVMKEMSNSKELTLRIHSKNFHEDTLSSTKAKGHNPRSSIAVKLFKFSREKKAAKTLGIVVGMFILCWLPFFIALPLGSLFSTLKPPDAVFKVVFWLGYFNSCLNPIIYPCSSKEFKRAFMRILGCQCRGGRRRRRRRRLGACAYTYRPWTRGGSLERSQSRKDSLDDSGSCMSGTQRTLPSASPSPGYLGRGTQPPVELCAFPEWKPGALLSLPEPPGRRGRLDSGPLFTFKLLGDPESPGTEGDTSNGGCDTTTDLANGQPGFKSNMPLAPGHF
T2 sequence (P23944 whole entry): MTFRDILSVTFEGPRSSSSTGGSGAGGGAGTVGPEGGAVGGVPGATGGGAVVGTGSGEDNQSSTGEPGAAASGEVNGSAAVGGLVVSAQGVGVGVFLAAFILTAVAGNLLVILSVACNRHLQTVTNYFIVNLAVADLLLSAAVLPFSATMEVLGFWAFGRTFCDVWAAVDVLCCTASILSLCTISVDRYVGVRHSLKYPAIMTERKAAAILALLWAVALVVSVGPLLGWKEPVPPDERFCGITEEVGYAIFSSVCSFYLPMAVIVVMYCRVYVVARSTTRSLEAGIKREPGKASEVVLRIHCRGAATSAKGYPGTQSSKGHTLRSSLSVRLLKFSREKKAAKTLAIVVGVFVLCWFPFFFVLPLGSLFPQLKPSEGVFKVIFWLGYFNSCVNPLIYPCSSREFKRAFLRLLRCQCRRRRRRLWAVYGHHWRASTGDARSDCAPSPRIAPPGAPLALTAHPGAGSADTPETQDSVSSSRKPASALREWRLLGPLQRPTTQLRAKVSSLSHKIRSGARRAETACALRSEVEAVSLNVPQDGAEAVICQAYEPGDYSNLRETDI
T2 sequence (P43140 whole entry): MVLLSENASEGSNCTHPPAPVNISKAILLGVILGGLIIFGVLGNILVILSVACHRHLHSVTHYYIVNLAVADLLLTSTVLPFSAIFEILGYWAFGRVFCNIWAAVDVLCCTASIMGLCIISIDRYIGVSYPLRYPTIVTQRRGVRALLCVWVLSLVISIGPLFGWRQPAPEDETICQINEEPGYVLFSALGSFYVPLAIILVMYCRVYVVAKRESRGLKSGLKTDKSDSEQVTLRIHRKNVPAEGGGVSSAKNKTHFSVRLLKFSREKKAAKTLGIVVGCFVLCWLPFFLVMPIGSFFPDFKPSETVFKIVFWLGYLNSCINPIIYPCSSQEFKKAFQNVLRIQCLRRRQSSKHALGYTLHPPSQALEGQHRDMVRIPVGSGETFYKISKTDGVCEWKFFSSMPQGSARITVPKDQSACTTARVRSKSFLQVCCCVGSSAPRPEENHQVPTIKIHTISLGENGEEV
Summary of the method: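 Cortical membranes in 50 mM Tris-HCl pH 7.4, 10 mg fresh tissue per tube, with [3H]prazosin 0.4 nM final; 30 min at 25 °C, then vacuum filtration on GF/B and scintillation counting. 10 μM phentolamine defined nonspecific binding. Six test concentrations in triplicate; IC50 from competition curves, Ki by Cheng–Prusoff using Scatchard KD.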

[3] = molecular target: 5-hydroxytryptamine receptor 2A (Rattus norvegicus, UniProt P14842); experiment: Inhibition of 0.4 nM [3H]ketanserin binding to Serotonin 5-HT2A receptor from rat brain cortex
[4] = molecular target: T3, 5-hydroxytryptamine receptor 2C (Rattus norvegicus, UniProt P08909); experiment: Inhibition of 1 nM [3H]mesulergine binding to Serotonin 5-HT2C receptor from rat brain cortex
T3 sequence (P08909 whole entry): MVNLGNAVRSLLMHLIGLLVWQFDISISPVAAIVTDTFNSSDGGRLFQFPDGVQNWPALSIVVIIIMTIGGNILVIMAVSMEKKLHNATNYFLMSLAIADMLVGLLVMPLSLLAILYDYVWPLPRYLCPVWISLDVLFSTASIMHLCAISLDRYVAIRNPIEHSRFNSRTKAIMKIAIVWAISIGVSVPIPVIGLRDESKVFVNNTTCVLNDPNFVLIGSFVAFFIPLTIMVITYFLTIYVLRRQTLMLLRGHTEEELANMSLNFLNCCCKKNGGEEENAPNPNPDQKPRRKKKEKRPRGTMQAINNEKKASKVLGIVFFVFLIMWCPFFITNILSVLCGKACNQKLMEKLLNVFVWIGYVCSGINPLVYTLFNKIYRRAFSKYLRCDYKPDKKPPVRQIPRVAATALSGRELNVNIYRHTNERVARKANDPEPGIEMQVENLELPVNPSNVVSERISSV

[5] = molecular target: T4, Adrenergic receptor alpha-2 (Rattus norvegicus, UniProt P22086+P19328+P22909); experiment: Inhibition of [3H]yohimbine binding to Adrenergic receptor alpha 2 receptor from rat brain cortex
T4 sequence (P22086 whole entry): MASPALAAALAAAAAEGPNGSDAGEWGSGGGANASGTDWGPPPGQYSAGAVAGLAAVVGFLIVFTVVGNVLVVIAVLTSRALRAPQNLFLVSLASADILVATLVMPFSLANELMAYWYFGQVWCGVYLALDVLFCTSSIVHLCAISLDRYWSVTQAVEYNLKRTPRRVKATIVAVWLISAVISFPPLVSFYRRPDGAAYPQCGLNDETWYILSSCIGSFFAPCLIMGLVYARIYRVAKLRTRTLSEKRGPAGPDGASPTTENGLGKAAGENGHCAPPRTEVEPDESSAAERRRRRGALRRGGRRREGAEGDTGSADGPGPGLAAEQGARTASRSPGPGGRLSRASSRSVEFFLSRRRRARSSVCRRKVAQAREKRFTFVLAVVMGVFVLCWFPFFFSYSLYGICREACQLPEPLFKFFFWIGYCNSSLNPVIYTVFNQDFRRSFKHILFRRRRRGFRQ
T4 sequence (P19328 whole entry): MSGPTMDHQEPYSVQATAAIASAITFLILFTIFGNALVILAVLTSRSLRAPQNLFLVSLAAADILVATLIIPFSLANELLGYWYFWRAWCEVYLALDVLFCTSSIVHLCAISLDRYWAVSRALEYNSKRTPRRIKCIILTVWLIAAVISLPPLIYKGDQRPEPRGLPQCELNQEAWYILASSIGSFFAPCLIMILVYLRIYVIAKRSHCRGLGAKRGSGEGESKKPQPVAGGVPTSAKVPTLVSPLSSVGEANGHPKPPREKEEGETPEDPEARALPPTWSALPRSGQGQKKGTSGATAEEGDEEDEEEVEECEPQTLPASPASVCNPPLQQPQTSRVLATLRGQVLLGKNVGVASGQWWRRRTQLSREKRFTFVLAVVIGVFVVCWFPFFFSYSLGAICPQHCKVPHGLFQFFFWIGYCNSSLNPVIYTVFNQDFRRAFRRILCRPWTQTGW
T4 sequence (P22909 whole entry): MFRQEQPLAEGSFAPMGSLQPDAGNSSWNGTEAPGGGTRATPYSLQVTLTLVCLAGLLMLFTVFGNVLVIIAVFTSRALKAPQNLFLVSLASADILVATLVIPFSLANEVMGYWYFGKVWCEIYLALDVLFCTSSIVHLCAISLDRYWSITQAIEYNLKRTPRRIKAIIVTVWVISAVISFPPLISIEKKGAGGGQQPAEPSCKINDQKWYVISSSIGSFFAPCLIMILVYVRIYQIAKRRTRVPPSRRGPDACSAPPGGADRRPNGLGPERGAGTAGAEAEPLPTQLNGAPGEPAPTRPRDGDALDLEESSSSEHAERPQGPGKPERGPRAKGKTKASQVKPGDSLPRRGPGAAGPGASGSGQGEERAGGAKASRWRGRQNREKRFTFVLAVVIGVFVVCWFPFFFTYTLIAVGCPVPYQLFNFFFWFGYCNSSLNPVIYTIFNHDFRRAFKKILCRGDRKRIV
Summary of the method: (§1)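 Brain cortex homogenized in 5 mM Tris-HCl/5 mM EDTA, washed three times at 50 000g, resuspended in 50 mM Tris-HCl/0.5 mM EDTA pH 7.5; 10 mg fresh tissue per tube. [3H]yohimbine 1 nM final, 30 min at 25 °C, GF/B filtration, scintillation counting. Six concentrations in triplicate; IC50 converted to Ki (Cheng–Prusoff).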

D(1A) dopamine receptor = D(1A) dopamine receptor (Rattus norvegicus, UniProt P18901); experiment: Inhibition of [3H]SCH-23,390 binding to Dopamine D1 receptor from rat striatum
Summary of the method: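 Rat striatal membranes washed twice by 50 000g spins, resuspended in Tris-HCl pH 7.1 with NaCl, KCl, CaCl2, MgCl2, ascorbic acid, 10 μM pargyline; 3 mg fresh tissue per tube. [3H]SCH-23390 at 0.4 nM final, 15 min at 37 °C, GF/B filtration, scintillation counting. Nonspecific with 0.1 μM piflutixol. Six concentrations in triplicate; IC50 converted to Ki by Cheng–Prusoff.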

[6] = molecular target: T4, Adrenergic receptor alpha-2; experiment: Inhibition of [3H]yohimbine binding to Adrenergic alpha 2 receptor from rat brain cortex; summary of the method: as §1

Sequence of 5-hydroxytryptamine receptor 2A (P14842 whole entry): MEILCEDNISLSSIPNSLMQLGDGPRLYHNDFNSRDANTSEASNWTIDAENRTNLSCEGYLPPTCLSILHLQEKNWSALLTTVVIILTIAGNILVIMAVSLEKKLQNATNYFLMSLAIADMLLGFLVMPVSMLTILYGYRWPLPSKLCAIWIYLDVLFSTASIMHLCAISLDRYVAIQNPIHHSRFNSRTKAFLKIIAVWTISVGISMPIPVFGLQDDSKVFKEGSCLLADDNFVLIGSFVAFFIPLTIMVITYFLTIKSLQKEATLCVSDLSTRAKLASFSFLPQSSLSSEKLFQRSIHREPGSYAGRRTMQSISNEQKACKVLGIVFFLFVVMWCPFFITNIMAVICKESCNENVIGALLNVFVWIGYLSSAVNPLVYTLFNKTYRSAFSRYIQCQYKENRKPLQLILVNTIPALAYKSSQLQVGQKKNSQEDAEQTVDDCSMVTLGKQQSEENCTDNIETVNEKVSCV
Sequence of D(1A) dopamine receptor (P18901 whole entry): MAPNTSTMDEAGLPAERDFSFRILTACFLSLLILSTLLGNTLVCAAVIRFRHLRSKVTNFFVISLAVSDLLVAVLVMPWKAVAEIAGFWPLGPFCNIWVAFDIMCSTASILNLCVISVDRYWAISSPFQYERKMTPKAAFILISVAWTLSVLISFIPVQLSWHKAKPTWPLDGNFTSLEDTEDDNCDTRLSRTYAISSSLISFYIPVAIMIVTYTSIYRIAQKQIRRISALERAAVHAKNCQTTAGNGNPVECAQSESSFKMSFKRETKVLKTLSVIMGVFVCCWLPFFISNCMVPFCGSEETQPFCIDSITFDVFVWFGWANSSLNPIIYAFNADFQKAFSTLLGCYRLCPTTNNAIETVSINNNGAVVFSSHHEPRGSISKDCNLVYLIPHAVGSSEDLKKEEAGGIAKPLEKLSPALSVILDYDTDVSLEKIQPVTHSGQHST
Sequence of D(2) dopamine receptor (P61169 whole entry): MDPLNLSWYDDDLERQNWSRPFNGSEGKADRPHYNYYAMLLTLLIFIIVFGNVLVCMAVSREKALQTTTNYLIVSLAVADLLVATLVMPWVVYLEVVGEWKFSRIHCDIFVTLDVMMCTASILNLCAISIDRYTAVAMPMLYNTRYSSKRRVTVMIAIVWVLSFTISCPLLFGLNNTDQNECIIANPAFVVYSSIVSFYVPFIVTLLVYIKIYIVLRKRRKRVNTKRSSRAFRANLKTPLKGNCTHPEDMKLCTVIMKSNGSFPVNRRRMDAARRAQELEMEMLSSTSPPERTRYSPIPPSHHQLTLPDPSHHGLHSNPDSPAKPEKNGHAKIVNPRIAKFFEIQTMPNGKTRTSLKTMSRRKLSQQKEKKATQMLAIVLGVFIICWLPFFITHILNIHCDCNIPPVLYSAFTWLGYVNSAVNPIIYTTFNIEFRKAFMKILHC

| SMILES | Ki [1] [nM] | Ki (D(2) dopamine receptor; read-out: Ki) [nM] | Ki [2] [nM] | Ki [3] [nM] | Ki [4] [nM] | Ki [5] [nM] | Ki (D(1A) dopamine receptor; read-out: Ki) [nM] | Ki (D(2) dopamine receptor) | Ki (D(1A) dopamine receptor) | Ki [6] [nM] |
| --- | --- | --- | --- | --- | --- | --- | --- | --- | --- | --- |
| COc1ccccc1N1CCN(CCCON2C(=O)C3C4C=CC(C4)C3C2=O)CC1 (stereo not drawn) | 0.021 | > 10000 | 75.3 | > 10000 | > 10000 | 3650 | > 10000 |  |  |  |
| O=C1C2C3C=CC(C3)C2C(=O)N1OCCCN1CCN(c2cccc(Cl)c2)CC1 (stereo not drawn) | 3.36 |  | 141 | 547 | 733 | 1710 | > 10000 | Not Active |  |  |
| O=C1C2C3C=CC(C3)C2C(=O)N1OCCN1CCN(c2ncccn2)CC1 (stereo not drawn) | 384 |  |  | > 10000 |  |  |  |  |  |  |
| O=C1C2C3C=CC(C3)C2C(=O)N1OCCCN1CCN(c2cccc(C(F)(F)F)c2)CC1 (stereo not drawn) | 5.13 | 670 | 358 | 2680 | > 10000 | 4680 | 4510 |  |  |  |
| O=C1C2C3C=CC(C3)C2C(=O)N1OCCCN1CCN(c2ccccn2)CC1 (stereo not drawn) | 30.3 |  |  | > 10000 | > 10000 |  |  |  |  |  |
| COc1ccccc1N1CCN(CCON2C(=O)C3C4C=CC(C4)C3C2=O)CC1 (stereo not drawn) | 45 |  |  | > 10000 | > 10000 |  |  |  |  |  |
| O=C1C2C3C=CC(C3)C2C(=O)N1OCCCN1CCN(c2ncccn2)CC1 (stereo not drawn) | 49.5 |  |  | 118 | > 10000 |  |  |  |  |  |
| O=C1C2C3C=CC(C3)C2C(=O)N1OCCCN1CCN(c2ccccc2Cl)CC1 (stereo not drawn) | 4.13 |  | 128 | 3900 | 423 | 3140 |  | Not Active | Not Active |  |
| O=C1C2C3C=CC(C3)C2C(=O)N1OCCN1CCN(c2cccc(Cl)c2)CC1 (stereo not drawn) | 27.1 |  |  | 2700 | > 10000 |  |  |  |  |  |
| O=C1C2C3C=CC(C3)C2C(=O)N1OCCN1CCN(c2cccc(C(F)(F)F)c2)CC1 (stereo not drawn) | 2.14 | > 10000 | > 10000 | 4010 | > 10000 | > 10000 | > 10000 |  |  |  |
| O=C1C2C3C=CC(C3)C2C(=O)N1OCCN1CCN(c2ccccn2)CC1 (stereo not drawn) | 382 |  |  | 3510 | > 10000 |  |  |  |  |  |
| O=C1C2C3C=CC(C3)C2C(=O)N1OCCN1CCN(c2ccccc2Cl)CC1 (stereo not drawn) |  | > 10000 | 747 | > 10000 | > 10000 |  | > 10000 |  |  | 691 |

From ChEMBL document CHEMBL1141158, “New 5-hydroxytryptamine(1A) receptor ligands containing a norbornene nucleus: synthesis and in vitro pharmacological evaluation” (J Med Chem, 2005)
